According to ChEMBL document CHEMBL2169772, “Discovery of (2S)-1-[4-(2-{6-amino-8-[(6-bromo-1,3-benzodioxol-5-yl)sulfanyl]-9H-purin-9-yl}ethyl)piperidin-1-yl]-2-hydroxypropan-1-one (MPC-3100), a purine-based Hsp90 inhibitor” (J Med Chem, 2012):

Experiments:
[1] = target: T1, Heat shock protein HSP90 (Homo sapiens, UniProt P07900+P08238); test: Inhibition of human HSP90 in HCT116 cells expressing Her2 gene assessed as degradation of Her2 after 4 hrs by luciferase reporter gene assay; format: cell-based; conditions: hct-116
How it was run: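 HCT116 cells stably transfected with Her2 kinase domain (aa 641–975) fused to firefly luciferase. Seeded at 10 000 per well in DMEM with 10% serum and left overnight. Compound added from DMSO (0.4% final) for 4 h. Steady-Glo added at room temperature for 5 min, then luminescence read.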

[2] = target: T1, Heat shock protein HSP90; test: Inhibition of human HSP90 using BODIPY labelled geldanamycin as substrate by fluorescence polarization assay; format: protein assay
[3] = tested on: HCT-116; test: Cytotoxicity against human HCT116 cells assessed as inhibition of tumor growth incubated for 72 hrs by luminometry; format: functional, cell-based; conditions: HCT-116, 72 h
How it was run: (§1)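 Cells seeded at 5000 per well in DMEM with 10% serum and left overnight. Compound added from DMSO dilutions (0.4% DMSO final) for 72 h. After 5 min at room temperature, ATPLite two-step lysis and substrate added, 5 min incubation, then luminescence read. Values are the mean of at least two experiments.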

[4] = Metabolic stability in human liver microsomes assessed as percent of residual drug in presence of NADPH incubated for 40 mins by LC-ESI-MS/MS method; format: ADME, Microsome; conditions: liver microsomes, read-out: Stability
How it was run: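 Test article incubated in duplicate with human liver microsomes (0.5 mg/mL protein) in 100 mM potassium phosphate pH 7.4. Started with 1 mM NADPH. Stopped with acetonitrile at 0, 10, 20 and 40 min. LC-MS/MS peak area at 40 min reported as percent of 0 min. No-NADPH control incubated for 40 min.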

[5] = Cytotoxicity against human NCI-ADR-RES cells overexpressing P-gp 1 assessed as inhibition of tumor growth incubated for 72 hrs by luminometry; format: functional, cell-based; how it was run: as §1

Nc1ncnc2c1nc(Sc1cc3c(cc1Br)OCO3)n2CCC1CCOCC1
IC50 [1]: 90 nM | IC50 [2]: 57 nM | IC50 [3]: 590 nM | remaining at 40 min [4]: 0%

Nc1ncnc2c1nc(Sc1cc3c(cc1Br)OCO3)n2CCc1ccccc1Br [BROMODERIVATIVE]
IC50 [1]: 50 nM | IC50 [2]: 30 nM | IC50 [3]: 200 nM | remaining at 40 min [4]: < 1%

Nc1ncnc2c1nc(Sc1cc3c(cc1Br)OCO3)n2CCC1CCN(C(=O)C2CCCC2)CC1
IC50 [5]: 370 nM | IC50 [1]: 250 nM | IC50 [2]: 250 nM | IC50 [3]: 1300 nM | remaining at 40 min [4]: 0%

Nc1ncnc2c1nc(Sc1cc3c(cc1Br)OCO3)n2CCC1CCN(CC2CCCCC2)CC1
IC50 [5]: 722 nM | IC50 [1]: 250 nM | IC50 [2]: 240 nM | IC50 [3]: 1000 nM | remaining at 40 min [4]: 10%

Nc1ncnc2c1nc(Sc1cc3c(cc1Br)OCO3)n2CCC1CCC(F)(F)CC1
IC50 [2]: 1000 nM | remaining at 40 min [4]: 15%

CC(=O)C(=O)N1CCC(CCn2c(Sc3cc4c(cc3Br)OCO4)nc3c(N)ncnc32)CC1
IC50 [5]: 100000 nM | IC50 [1]: 34 nM | IC50 [2]: 110 nM | IC50 [3]: 270 nM | remaining at 40 min [4]: 2%

CCCC(=O)N1CCC(CCn2c(Sc3cc4c(cc3Br)OCO4)nc3c(N)ncnc32)CC1
IC50 [5]: 2000 nM | IC50 [2]: 300 nM | IC50 [3]: 850 nM | remaining at 40 min [4]: 0%

CC(C)CN1CCC(CCn2c(Sc3cc4c(cc3Br)OCO4)nc3c(N)ncnc32)CC1
IC50 [5]: 1980 nM | IC50 [1]: 110 nM | IC50 [2]: 700 nM

CN1CCOc2cc(Br)c(Sc3nc4c(N)ncnc4n3CCC3CCN(C=O)CC3)cc21
IC50 [5]: 20000 nM | IC50 [1]: 210 nM | IC50 [2]: 310 nM | IC50 [3]: 1500 nM | remaining at 40 min [4]: 0%

Nc1ncnc2c1nc(Sc1cc3c(cc1Br)OCO3)n2CCC1CCN(C(=O)[C@@H]2CCCN2)CC1
IC50 [5]: 89000 nM | IC50 [1]: 190 nM | IC50 [2]: 60 nM | IC50 [3]: 830 nM | remaining at 40 min [4]: 38%

Nc1ncnc2c1nc(Sc1cc3ccoc3cc1Br)n2CCC1CCN(C=O)CC1
IC50 [5]: 7900 nM | IC50 [1]: 660 nM | IC50 [2]: 900 nM | IC50 [3]: 4400 nM | remaining at 40 min [4]: 51%

Nc1ncnc2c1nc(Sc1cc3c(cc1Br)OCC3)n2CCC1CCN(C=O)CC1
IC50 [5]: 86000 nM | IC50 [1]: 280 nM | IC50 [2]: 400 nM | IC50 [3]: 1200 nM | remaining at 40 min [4]: 5%

Nc1ncnc2c1nc(Sc1cc3c(cc1Br)CCO3)n2CCC1CCN(C=O)CC1
IC50 [5]: 1800 nM | IC50 [1]: 10 nM | IC50 [2]: 40 nM | IC50 [3]: 90 nM

CN(C)CC(=O)N1CCC(CCn2c(Sc3cc4c(cc3Br)OCO4)nc3c(N)ncnc32)CC1
IC50 [5]: 100000 nM | IC50 [1]: 80 nM | IC50 [2]: 70 nM | IC50 [3]: 200 nM

CC(C)(N)C(=O)N1CCC(CCn2c(Sc3cc4c(cc3Br)OCO4)nc3c(N)ncnc32)CC1
IC50 [5]: 50000 nM | IC50 [1]: 960 nM | IC50 [2]: 180 nM | IC50 [3]: 1600 nM

N#Cc1cc2c(cc1Sc1nc3c(N)ncnc3n1CCC1CCN(C=O)CC1)OCO2
IC50 [1]: 250 nM | IC50 [2]: 210 nM | IC50 [3]: 25000 nM | remaining at 40 min [4]: 81%

C[C@H](N)C(=O)N1CCC(CCn2c(Sc3cc4c(cc3Br)OCO4)nc3c(N)ncnc32)CC1
IC50 [5]: 100000 nM | IC50 [1]: 200 nM | IC50 [2]: 110 nM | IC50 [3]: 1200 nM | remaining at 40 min [4]: 69%

C[C@H](O)C(=O)N1CCC(CCn2c(Sc3cc4c(cc3Br)CCO4)nc3c(N)ncnc32)CC1
IC50 [5]: 11000 nM | IC50 [1]: 28 nM | IC50 [2]: 34 nM | IC50 [3]: 210 nM | remaining at 40 min [4]: 21%

Nc1ncnc2c1nc(Sc1cc3c(cc1Br)OCO3)n2CCC1CCN(CC(F)(F)F)CC1
IC50 [2]: 600 nM

Cn1nnnc1N1CCC(CCn2c(Sc3cc4c(cc3Br)OCO4)nc3c(N)ncnc32)CC1
IC50 [5]: 130 nM | IC50 [1]: 31 nM | IC50 [2]: 45 nM | IC50 [3]: 62 nM | remaining at 40 min [4]: 0%

Nc1ncnc2c1nc(Sc1cc3c(cc1Br)C(=O)CC3)n2CCC1CCN(C=O)CC1
IC50 [5]: 100000 nM | IC50 [1]: 60 nM | IC50 [2]: 60 nM | IC50 [3]: 270 nM | remaining at 40 min [4]: 30%

Nc1ncnc2c1nc(Sc1cc3c(cc1Br)OCO3)n2CCc1ccccc1F
IC50 [1]: 50 nM | IC50 [2]: 30 nM | IC50 [3]: 200 nM | remaining at 40 min [4]: < 1%

C[C@H](O)C(=O)N1CCC(CCn2c(Sc3cc4c(cc3Cl)OCO4)nc3c(N)ncnc32)CC1
IC50 [5]: 20000 nM | IC50 [1]: 540 nM | IC50 [2]: 650 nM | IC50 [3]: 2700 nM | remaining at 40 min [4]: 32%

CC(C)(C)n1nnnc1N1CCC(CCn2c(Sc3cc4c(cc3Br)OCO4)nc3c(N)ncnc32)CC1
IC50 [2]: 1800 nM

Nc1ncnc2c1nc(Sc1cc3c(cc1Br)OCO3)n2CC[C@@H]1CCCCN1C=O
IC50 [2]: 180 nM

Nc1ncnc2c1nc(Sc1cc3c(cc1Br)OCO3)n2CCc1ccccc1Cl [CHLORODERIVATIVE]
IC50 [1]: 50 nM | IC50 [2]: 30 nM | IC50 [3]: 200 nM | remaining at 40 min [4]: < 1%

Nc1ncnc2c1nc(Sc1cc3c(cc1Cl)OCO3)n2CCC1CCN(C=O)CC1
IC50 [5]: 7600 nM | IC50 [1]: 92 nM | IC50 [2]: 210 nM | IC50 [3]: 1400 nM | remaining at 40 min [4]: 31%

Nc1ncnc2c1nc(Sc1cc3c(cc1Br)OCO3)n2CC[C@H]1CCCCN1C=O
IC50 [2]: 190 nM

CN1CCOc2cc(Sc3nc4c(N)ncnc4n3CCC3CCN(C=O)CC3)c(Br)cc21
IC50 [5]: 100000 nM | IC50 [1]: 32 nM | IC50 [2]: 65 nM | IC50 [3]: 250 nM

C#CCN1CCC(CCn2c(Sc3cc4c(cc3Br)OCO4)nc3c(N)ncnc32)CC1
IC50 [5]: 700 nM | IC50 [1]: 100 nM | IC50 [2]: 110 nM | IC50 [3]: 740 nM | remaining at 40 min [4]: 10%

Nc1ncnc2c1nc(Sc1cc3c(cc1Br)CCC3)n2CCC1CCN(C=O)CC1
IC50 [5]: 230 nM | IC50 [2]: 20 nM | IC50 [3]: 20 nM | remaining at 40 min [4]: 1%

Nc1ncnc2c1nc(Sc1cc3c(cc1Br)OCO3)n2CCC1CCNCC1
IC50 [5]: > 100000 nM | IC50 [1]: 950 nM | IC50 [2]: 470 nM | IC50 [3]: 4600 nM | remaining at 40 min [4]: 78%

CC(C)C[C@H](N)C(=O)N1CCC(CCn2c(Sc3cc4c(cc3Br)OCO4)nc3c(N)ncnc32)CC1
IC50 [5]: 34000 nM | IC50 [1]: 110 nM | IC50 [2]: 68 nM | IC50 [3]: 890 nM | remaining at 40 min [4]: 44%

CC(C)(O)C(=O)N1CCC(CCn2c(Sc3cc4c(cc3Br)OCO4)nc3c(N)ncnc32)CC1
IC50 [2]: > 5000 nM

CC(=O)N1CCC(CCn2c(Sc3cc4c(cc3Br)OCO4)nc3c(N)ncnc32)CC1
IC50 [5]: 3000 nM | IC50 [1]: 90 nM | IC50 [2]: 60 nM | IC50 [3]: 730 nM | remaining at 40 min [4]: 17%

Nc1ncnc2c1nc(Sc1cc3c(cc1Br)OCO3)n2CCC1CCN(C(=O)C2CC2)CC1
IC50 [5]: 930 nM | IC50 [1]: 110 nM | IC50 [2]: 110 nM | IC50 [3]: 650 nM | remaining at 40 min [4]: 1%
